Data taken from ChEMBL document CHEMBL5107962, “Covalent sortase A inhibitor ML346 prevents Staphylococcus aureus infection of Galleria mellonella” (RSC Med Chem, 2022).
Calls of active or inactive are those of the source. The calls are words filed in the database; no cut-off is given here.

Key:
[1] = Inhibition of recombinant Streptococcus pyogenes sortase A deltaN81 transpeptidation expressed in Escherichia coli BL21 (DE3) cells using Abz-LPATG-Dnp as substrate preincubated for 20 mins followed by substrate addition and measured every 1 min for 15 mins by FRET assay
Summary of the method: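 His-tagged enzyme purified by Ni-NTA and gel filtration. 1 µM SrtA preincubated with compound (0.05–50 µM) for 20 min at room temperature in 50 mM Tris-HCl pH 7.5, 150 mM NaCl, 5 mM CaCl2. Reaction started with 10 µM Abz-LPATG-Dnp, read at ex 309/em 420 nm. IC50 from a sigmoidal dose–response fit; triplicates, two experiments.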

[2] = molecular target: T1, Sortase A (Staphylococcus aureus, UniProt Q9S446); test: Inhibition of recombinant Staphylococcus aureus sortase A deltaN24 transpeptidation expressed in Escherichia coli BL21 (DE3) cells using IsdA64 to 323 as substrate preincubated for 20 mins followed by substrate addition and measured after 1.5 hrs by SDS-PAGE-based assay
Summary of the method: (§1)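 SrtA (200 µg mL-1) preincubated with inhibitor (1–50 µM) for 20 min at room temperature in Tris pH 7.5, NaCl, CaCl2 buffer. IsdA64-323 (300 µg mL-1 final) and 3 mM (Gly)3 added, incubated at 37 °C for 1.5 h, then run on 12% SDS-PAGE. IC50 from band quantification of precursor and mature product. Two independent experiments.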

[3] = Inhibition of recombinant Streptococcus pyogenes sortase A deltaN81 transpeptidation expressed in Escherichia coli BL21 (DE3) cells using IsdA64 to 323 as substrate preincubated for 20 mins followed by substrate addition and measured after 1.5 hrs by SDS-PAGE-based assay; summary of the method: as §1
[4] = tested on: Sortase A (Staphylococcus aureus), Q9S446 [UNDEFINED MUTATION]; test: Irreversible inhibition of recombinant Staphylococcus aureus sortase A deltaN24 expressed in Escherichia coli BL21(DE3) cells assessed as thermal stabilization by measuring change in melting temperature incubated for 15 mins by Nano DSF assay
Summary of the method: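 40 µg SaSrtAΔN24 (wild type or C184A) in 100 µL 50 mM Tris-HCl pH 9.0, 150 mM NaCl, 5 mM CaCl2 incubated with compound for 15 min at room temperature, then centrifuged. Label-free nanoDSF read at 330/350 nm while ramping 30–90 °C at 2 °C per min. Tm taken from the first derivative of the ratio.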

[5] = Irreversible inhibition of recombinant Streptococcus pyogenes sortase A deltaN81 expressed in Escherichia coli BL21(DE3) cells using Abz-LPATG-Dnp as substrate preincubated for 20 mins followed by substrate addition and measured every 1 min for 15 mins by FRET-based assay
[6] = tested on: Streptococcus pyogenes; test: Irreversible inhibition of recombinant Streptococcus pyogenes sortase A deltaN81 expressed in Escherichia coli BL21(DE3) cells using Abz-LPATG-Dnp as substrate assessed as increase in Km preincubated for 60 mins followed by substrate addition and measured every 1 min for 15 mins by FRET-based assay; conditions: time 75.0 min
Summary of the method: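 SrtA (5 µM) incubated 1 h at room temperature with compound or DMSO, then inhibitor removed by centrifugal filtration. Aliquots taken before and after filtration were assayed with Abz-LPATG-Dnp (0.78–200 µM for Sa enzyme, 0.2–50 µM for Sp enzyme) at ex 309/em 420 nm for 15 min. Km fitted; MTSET as control; triplicates, run in duplicate.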

[7] = molecular target: T1, Sortase A; test: (§2) Irreversible inhibition of recombinant Staphylococcus aureus sortase A deltaN24 expressed in Escherichia coli BL21(DE3) cells using Abz-LPATG-Dnp as substrate assessed as inactivation constant preincubated for 60 mins followed by substrate addition and measured every 1 min for 15 mins by fluorescence intensity based assay
Summary of the method: (§3)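 Variable inhibitor concentrations incubated with SaSrtAΔN24 or SpSrtAΔN81 for different times, followed by FRET enzyme kinetics with Abz-LPATG-Dnp. kobs fitted as kinact × [I]/(KI + [I]) to give kinact and KI.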

[8] = as §2, with “Streptococcus pyogenes” for “Staphylococcus aureus”, “deltaN81” for “deltaN24”; summary of the method: as §3
[9] = tested on: Streptococcus pyogenes; test: Irreversible inhibition of recombinant Streptococcus pyogenes sortase A deltaN81 expressed in Escherichia coli BL21(DE3) cells using Abz-LPATG-Dnp as substrate assessed as maximum inactivation rate constant preincubated for 60 mins followed by substrate addition and measured every 1 min for 15 mins by fluorescence intensity based assay; conditions: time 75.0 min; summary of the method: as §3
[10] = molecular target: Procathepsin L (Homo sapiens, UniProt P07711); test: Inhibition of cathepsin L (unknown origin) using Cbz-Phe-Arg-AMC as substrate at 20 uM preincubated for 5 mins followed by substrate addition and measured after 10 mins by fluorometric assay; conditions: time 15.0 min
Summary of the method: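 Cbz-Phe-Arg-AMC added (40 µM for B, 80 µM for L) and fluorescence read at ex 380/em 460 nm over 10 min. E64 at 6.25 nM as control. Triplicates, two experiments.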

[11] = tested on: Staphylococcus aureus; test: Anti-virulence activity against Staphylococcus aureus USA300 assessed as decrease in SpA display on cell envelope by Western blot analysis; assay type: functional, organism-based; conditions: dose 25-200 µM, DDE = dose-dependent effect
Summary of the method: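 S. aureus overnight culture diluted 1:1000 in TSB and grown with inhibitor until A600 3.0. Washed cells treated with 10 µg mL-1 lysostaphin in PBS for 15 min at 37 °C. Supernatant (cell-wall anchored proteins) run on SDS-PAGE and immunoblotted for SpA, with ClpP as loading control. Three independent experiments.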

[12] = tested on: Staphylococcus aureus; test: Anti-virulence activity against Staphylococcus aureus Newman harbouring deltasrtA mutant assessed as decrease in cell-wall anchored SpA level at 25 to 200 uM by FITC-labelled human IgG based […]; assay type: functional, organism-based; conditions: dose 25-200 µM
Summary of the method: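 S. aureus grown in TSB (1:1000 dilution) with inhibitor until A600 1.0. Washed cells incubated with FITC-labelled human IgG in PBS for 30 min at room temperature in the dark, rinsed, and read by fluorescence. Three technical replicates, three independent experiments. Mean ± SEM, unpaired two-tailed Student's t test (n = 3).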

[13] = tested on: Escherichia coli; test: Antibacterial activity against Escherichia coli AB1157 assessed as inhibition of bacterial growth incubated for 16 to 18 hrs; assay type: functional; conditions: time 16-18 hrs
Summary of the method: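 Broth microdilution: S. aureus in TSB, E. coli in LB. Overnight cultures diluted 1:1000, grown at 37 °C to A600 0.6, then diluted 1:400 into two-fold compound dilutions. Incubated 16–18 h at 37 °C without shaking. MIC taken as the lowest concentration with no visible growth. Two independent experiments.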

[14] = Toxicity in Galleria mellonella larvae assessed as creamy colour appearance measured after 120 hrs
Summary of the method: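 G. mellonella larvae (2-2.5 cm, creamy), starved 24 h, injected with 10 µL compound in vehicle (5% DMSO, 20% PEG300, 75% PBS with 6.6% solutol HS-15). Kept at 37 °C; survival and appearance recorded over 120 h with photography. Three independent experiments.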

[15] = tested on: Staphylococcus aureus; test: […] activity against compound pretreated wild type Staphylococcus aureus Newman infected in Galleria mellonella larvae assessed as pathogenicity by measuring melanization after 24 hrs of bacterial injection; assay type: functional, organism-based
Summary of the method: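 S. aureus diluted 1:1000 with or without compound and grown to A600 1.0. 10 µL of a 1 × 10^7 CFU mL-1 PBS suspension injected into the last proleg of starved larvae, held at 37 °C. Larvae chilled on ice and photographed at 24 h to score melanization. ΔsrtA strain used as control.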

Chain of Procathepsin L (P07711 114-333 limits assumed): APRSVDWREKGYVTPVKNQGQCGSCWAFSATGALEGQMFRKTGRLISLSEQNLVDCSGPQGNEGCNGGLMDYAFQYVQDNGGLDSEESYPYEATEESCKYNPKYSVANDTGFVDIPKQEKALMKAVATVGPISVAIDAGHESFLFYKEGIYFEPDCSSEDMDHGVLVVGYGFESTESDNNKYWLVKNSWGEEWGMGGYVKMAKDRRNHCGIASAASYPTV

COc1ccc(/C=C/C=C2C(=O)NC(=O)NC2=O)cc1
IC50 [1]: 1370 nM | IC50 [2]: 2650 nM | IC50 [3]: 5.88 µM | ΔTm [4]: 4.1 °C | IC50 [5]: 2300 nM | inhibition [6]: Active | Ki [7]: 2450 nM | Ki [8]: 686 nM | Kinact [9]: 0.044 min⁻¹ | inhibition [10]: Active | Activity [11]: Dde | Activity [12]: Active | MIC [13]: > 512 µg/mL | Activity [14]: Non-Toxic | Activity [15]: Active
